Measurements reported in ChEMBL document CHEMBL1128421, “(Piperidinylalkoxy)chromones: novel antihistamines with additional antagonistic activity against leukotriene D4” (J Med Chem, 1995).
pIC50, pKd: −log10 of the molar value. Active and inactive are the calls of the source. The calls are words filed in the database; no cut-off is given here.

What was measured:
Cavia porcellus [1] = organism: Cavia porcellus; assay: Compound was evaluated for inhibition of contraction in guinea pig ileum induced by leukotriene D4 (LTD4).; format: functional, organism-based
In short: (§1)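 Isolated guinea pig ileum strip in Krebs buffer at 37 °C, continuously bubbled with 95% O2–5% CO2. After washing, the strip was pre-incubated with compound for 30 min before LTD4 challenge. Contraction was induced by LTD4 at 10 nM. The value reported is the antagonist concentration giving 50% of maximal inhibition. Means ± SD of ≥3 independent experiments.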

Cavia porcellus [2] = organism: Cavia porcellus; assay: Compound was evaluated for antihistaminic activity against isolated guinea pig ileum.; format: functional
In short: (§2)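 Isolated guinea pig ileum segment (about 2 cm) in an organ bath of Krebs buffer at 37 °C, bubbled with 95% O2–5% CO2. Three cumulative histamine dose-response curves were run first, starting at 10 nM. After washing, the strip was exposed to compound for 30 min and the curve repeated. KB was derived by Cheng–Prusoff. Means ± SD of ≥3 independent experiments.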

Histamine H1 receptor [3] = biological target: T1, Histamine H1 receptor (Cavia porcellus, UniProt P31389); assay: Dissociation constant was determined against H1 receptor of guinea pig lung membranes using radioligand binding assays.; format: tissue-based
In short: (§3)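 Guinea pig lung membranes were incubated with 0.5 nM [3H]mepyramine and compound at 37 °C in 50 mM Na-K phosphate, pH 7.5. Nonspecific binding was defined with (-)-dimethindene. The reaction was stopped with ice-cold buffer, then filtered on GF/C and counted by scintillation. KB by Cheng–Prusoff; means of two independent assays in triplicate.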

[4] = biological target: T2, Cysteinyl leukotriene receptor 1 (Cavia porcellus, UniProt Q2NNR5); assay: Dissociation constant was determined against Cysteinyl leukotriene D4 receptor of guinea pig lung membranes using radioligand binding assays.; format: tissue-based
T2 sequence (Q2NNR5 whole entry): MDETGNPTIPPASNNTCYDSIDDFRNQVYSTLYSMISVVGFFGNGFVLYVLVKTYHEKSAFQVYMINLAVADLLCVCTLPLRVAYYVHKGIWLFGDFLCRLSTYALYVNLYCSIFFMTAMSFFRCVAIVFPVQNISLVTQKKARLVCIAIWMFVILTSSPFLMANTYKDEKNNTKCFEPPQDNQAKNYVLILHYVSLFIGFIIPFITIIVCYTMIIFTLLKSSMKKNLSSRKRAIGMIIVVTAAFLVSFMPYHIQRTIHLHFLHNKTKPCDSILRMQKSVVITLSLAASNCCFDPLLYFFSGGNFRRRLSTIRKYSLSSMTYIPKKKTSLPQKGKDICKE

Cavia porcellus [5] = organism: Cavia porcellus; assay: Compound was evaluated for inhibition of contraction in guinea pig ileum induced by leukotriene D4 (LTD4); Not active; format: functional, organism-based; in short: as §1
Histamine H1 receptor [6] = biological target: T1, Histamine H1 receptor; assay: dissociation constant was determined against H1 receptor of guinea pig lung membranes using radioligand binding assays.; format: tissue-based
In short: as §3, with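 “scintillation. Radioligand KD was 3.30 nM.” for “scintillation.”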

Cavia porcellus [7] = organism: Cavia porcellus; assay: Compound was evaluated for antihistaminic activity against isolated guinea pig ileum; Not active; format: functional; in short: as §2
Cavia porcellus [8] = organism: Cavia porcellus; assay: Compound was evaluated for inhibition of [3H]LTD4 binding in guinea pig lung membrane fragments.

T1 sequence (P31389 whole entry): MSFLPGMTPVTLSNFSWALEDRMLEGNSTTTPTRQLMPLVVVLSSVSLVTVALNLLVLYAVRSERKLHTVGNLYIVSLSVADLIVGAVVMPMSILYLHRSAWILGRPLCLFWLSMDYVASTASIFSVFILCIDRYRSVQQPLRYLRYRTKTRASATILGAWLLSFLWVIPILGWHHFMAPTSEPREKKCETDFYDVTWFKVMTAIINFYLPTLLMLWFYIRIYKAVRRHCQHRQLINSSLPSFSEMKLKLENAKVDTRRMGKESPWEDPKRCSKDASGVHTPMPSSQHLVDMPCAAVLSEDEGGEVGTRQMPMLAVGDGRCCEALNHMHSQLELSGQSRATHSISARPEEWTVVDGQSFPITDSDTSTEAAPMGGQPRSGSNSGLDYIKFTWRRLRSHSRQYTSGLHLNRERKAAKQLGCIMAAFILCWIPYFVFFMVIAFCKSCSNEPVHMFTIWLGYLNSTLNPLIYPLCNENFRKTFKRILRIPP

| pIC50 (Cavia porcellus [1]) | Compound | Kb (Cavia porcellus [2]; Cavia porcellus, Ileum) [nM] | also measured |
| --- | --- | --- | --- |
| 4.74 | O=C(O)c1cc(=O)c2ccc(OCCCCCN3CCC(OC(c4ccccc4)c4ccccc4)CC3)cc2o1 | 17 |  |
| 4.64 | O=C(O)c1cc(=O)c2ccc(OCCCN3CCC(C(O)(c4ccccc4)c4ccccc4)CC3)cc2o1 | 5.25 |  |
| 6.19 | O=C(O)c1cc(=O)c2cc(OCCCN3CCC(=C(c4ccccc4)c4ccccc4)CC3)ccc2o1 | 5.75 | pKd (Histamine H1 receptor [3]): 8.22; pKd [4]: 5.37 |
|  | CC(C)(C)c1ccc(C(O)CCCN2CCC(C(O)(c3ccccc3)c3ccccc3)CC2)cc1 (stereo unspecified) [TERFENADINE] |  | IC50 (Cavia porcellus [5]): Not Active |
| 6.72 | O=c1cc(C2N=NN=N2)oc2cc(OCCCN3CCC(=C(c4ccccc4)c4ccccc4)CC3)ccc12 | 3.63 | pKd [4]: 5.63; pKd (Histamine H1 receptor [6]): 8.23 |
| 5.00 | O=C(O)c1cc(=O)c2ccc(OCCCCN3CCC(OC(c4ccccc4)c4ccccc4)CC3)cc2o1 | 7.08 |  |
| 4.25 | O=c1cc(C2N=NN=N2)oc2cc(OCCCN3CCC(C(O)(c4ccccc4)c4ccccc4)CC3)ccc12 | 1.7 |  |
| 6.92 | CCCc1c(OCC(O)COc2ccc3c(=O)cc(C(=O)O)oc3c2CCC)ccc(C(C)=O)c1O (stereo unspecified) [FPL-55712] |  | Kb (Cavia porcellus [7]): inactive |
|  | Cc1ccc(C(OC2CCN(CCCOc3ccc4c(=O)cc(C(=O)O)oc4c3)CC2)c2ccccc2)cc1 (stereo in doubt; 1j) |  | pIC50 (Cavia porcellus [8]): 3.67; Kb (Cavia porcellus [2]): 2.24 nM |
| 4.69 | O=C(O)c1cc(=O)c2ccc(OCCCN3CCC(=C(c4ccccc4)c4ccccc4)CC3)cc2o1 | 16.2 |  |
| < 4.00 | O=C(O)c1cc(=O)c2cc(OCCCN3CCC(C(O)(c4ccccc4)c4ccccc4)CC3)ccc2o1 | 3.8 |  |
|  | Cc1ccc(C(OC2CCN(CCCOc3ccc4c(=O)cc(C(=O)O)oc4c3)CC2)c2ccccc2)cc1 (stereo in doubt; 1i) |  | pIC50 (Cavia porcellus [8]): 4.78; Kb (Cavia porcellus [2]): 12.3 nM |
| 4.32 | O=C(O)c1cc(=O)c2ccc(OCCCCCCN3CCC(OC(c4ccccc4)c4ccccc4)CC3)cc2o1 | 5.13 |  |
| 5.84 | O=C(O)c1cc(=O)c2ccc(OCCCN3CCC(OC(c4ccccc4)c4ccccc4)CC3)cc2o1 | 9.12 |  |
